As a reminder, the inhibition is how much of the control response was suppressed.

Drawing on ChEMBL document CHEMBL1153713, “Effect of chirality of small molecule organofluorine inhibitors of amyloid self-assembly on inhibitor potency” (Bioorg Med Chem Lett, 2009), this text covers Activity and inhibition for 6 compounds.

Assay [1] is described as follows: Inhibition of amyloid beta (1 to 40) after 94 hrs by thioflavin-T assay relative to control. In short, it runs like this:
(§1)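 Synthetic Aβ1-40 dissolved in 100 mM NaOH (40 mg/ml), diluted to 100 μM final in 10 mM HEPES, 100 mM NaCl, 0.02% NaN3, pH 7.4; inhibitor added from DMSO at inhibitor/Aβ = 10. Incubated at 37°C, 77 rpm shaking, up to 140 h. Aliquots into 5 μM ThT in glycine-NaOH pH 8.5; ex 430/em 484 nm, 0 h background subtracted, normalized to inhibitor-free control.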

A short description of assay [2]: Inhibition of amyloid beta (1 to 40) fibrillation by atomic force microscopy. In short, it runs like this:
(§2)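 Aβ1-40 (100 μM in HEPES/NaCl/NaN3, pH 7.4) incubated with inhibitor (DMSO stock, 10:1 inhibitor:peptide) at 37°C with gentle shaking. Aliquots diluted in the same HEPES buffer, 2-5 μL spotted on freshly cleaved mica. Imaged by non-contact AFM over 10 μm2 scans and compared with inhibitor-free control.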

The nature of assay [3]: Inhibition of amyloid beta (1 to 40) after 140 hrs by thioflavin-T assay. In short, it runs like this:
as §1

Assay [4] can be described thus: Inhibition of amyloid beta (1 to 40) fibrillation by atomic force microscopy relative to control. Conditions: concentration not given here. In a few lines:
as §2

Calls of active or inactive are those of the source. The calls are words filed in the database; no cut-off is given here.

With `CCOC(=O)[C@](O)(c1c[nH]c2ccc(I)cc12)C(F)(F)F`, the outcome in assay [1], in assay [2] and in assay [3] was Active.

With `CCOC(=O)[C@@](O)(c1c[nH]c2ccc(Cl)cc12)C(F)(F)F`, the result in assay [1], in assay [2] and in assay [3] was Active. The compound further had an inhibition in assay [4] of 60%.

For the compound `CCOC(=O)[C@](O)(c1c[nH]c2ccc(Cl)cc12)C(F)(F)F`, the outcome in assay [1], in assay [2] and in assay [3] was Active. In assay [4], this compound displayed an inhibition of 60%.

Take `CCOC(=O)[C@@](O)(c1c[nH]c2ccc(I)cc12)C(F)(F)F`: the result in assay [1], in assay [2] and in assay [3] was Active.

As to `CCOC(=O)[C@](O)(c1c[nH]c2ccc(Br)cc12)C(F)(F)F`, the outcome in assay [1], in assay [2] and in assay [3] was Active. Further, the inhibition in assay [4] worked out at 60%.

Consider `CCOC(=O)[C@@](O)(c1c[nH]c2ccc(Br)cc12)C(F)(F)F`, for which the result in assay [1], in assay [2] and in assay [3] was Active.
